High-throughput results: PubChem BioAssay, several laboratories
Hits are enriched below; roughly 2.4% of the tested compounds scored in any of these assays.
SIAE inh = human SIAE inhibition, primary screen. Q9HAT2. SIAE FP-Rh probe binding, fluorescence polarization. inhibition, % at 9.66 µM. actives 0.69% (n = 370,000). AID 1053197;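 active = inhibition above a cutoff: mean of compounds within the control limits plus 3 SD of those, cut at about 17% in these data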;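 also: 0% = plate median of compound wells and 100% = probe without SIAE protein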
HTRA1 inh = inhibitors of human serine peptidase HTRA1; AID 504803; recombinant HTRA1, FP-rhodamine activity-based probe, fluorescence polarization; inhibition, % at 5.96 µM; actives 0.5% (n = 340,000); Q92743; in the data active = inhibition above about 36%;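 also: 0% = enzyme with DMSO and 100% = wells lacking enzyme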
Target sequence (Q92743 whole entry, looked up): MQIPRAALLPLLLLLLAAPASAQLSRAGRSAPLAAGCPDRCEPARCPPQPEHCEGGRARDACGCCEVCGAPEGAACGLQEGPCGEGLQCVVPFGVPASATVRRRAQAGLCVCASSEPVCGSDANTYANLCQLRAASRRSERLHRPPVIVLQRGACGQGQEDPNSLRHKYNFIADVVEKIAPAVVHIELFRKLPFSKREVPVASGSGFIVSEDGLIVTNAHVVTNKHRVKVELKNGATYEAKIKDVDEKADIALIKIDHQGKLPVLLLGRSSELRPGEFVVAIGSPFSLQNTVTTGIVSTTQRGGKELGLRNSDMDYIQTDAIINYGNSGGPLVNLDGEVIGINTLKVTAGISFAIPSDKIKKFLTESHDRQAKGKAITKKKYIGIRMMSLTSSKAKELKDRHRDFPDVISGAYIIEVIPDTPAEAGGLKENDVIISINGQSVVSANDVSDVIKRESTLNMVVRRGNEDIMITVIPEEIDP
PRMT1 inh = inhibitors of human PRMT1 | actives 1.3% (n = 370,000) | Q99873 | inhibition, % at 2.79 µM | AID 652257 | recombinant PRMT1, activity-based probe fluorescence polarization;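 active = inhibition above about 21% made by adding two undisclosed values, limit read from the data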
JMJD2C inh = blocks human GASC-1 demethylase activity. GST-JMJD2C(1-420) H3K9me3 demethylation, DELFIA europium. inhibition, % at 2.35 µM. Q9H3R0. AID 2099. actives 0.069% (n = 330,000);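 active = more than half of a compound's replicate wells show inhibition beyond 50%, single wells judged on their own value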;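 also: signal counts dimethyl H3K9 product captured on neutravidin plate; 0% = median of DMSO wells and 100% = 0.3 times that DMSO median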
ABHD4 inh = inhibitors of mouse ABHD4. actives 0.54% (n = 370,000). inhibition, % at 8.92 µM. purified mABHD4, FP-Rh probe fluorescence polarization. AID 720543;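 active = inhibition exceeding the mean over every tested compound plus 3 SD, cut at about 30% in these data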;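 also: 0% = plate median of compound wells and 100% = S159A mutant with DMSO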
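Assay system: wild-type mouse ABHD4 protein; compound: single nominal dose of 8.92 µM, 0.89% DMSO final; schedule: 45 min + 60 min at 25 °C; measured by: FP readout, ex 525 nm / em 598 nm; evaluation: % inhibition of FP-Rh probe binding versus controls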
HTRA1 conf = confirmation of human HTRA1 inhibitors; shares compounds with HTRA1 inh; recombinant HTRA1, FP-rhodamine activity-based probe, fluorescence polarization; inhibition, % at 5.96 µM; actives 66% (n = 1,600); AID 540248;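 active = mean inhibition over three repeats above a set limit taken from the earlier primary screen, cut at about 37% in these data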;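 also: 0% = HTRA1 with DMSO and 100% = wells lacking HTRA1; inhibitors block probe binding so polarization drops and inhibition rises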
Starred values were filed as active, the others as inactive; · = no result shown.

SMILES	SIAE inh	HTRA1 inh	PRMT1 inh	JMJD2C inh	ABHD4 inh	HTRA1 conf
CCCC1Nc2ccc(C(=O)O)cc2C2C=CCC12 (stereo not drawn)	·	38.9*	·	7.7	·	38.5*
COc1ccccc1-c1ccc(/C=C2/C=C(C)OC2=O)o1	3.0	-7.0	19.3	6.5	17.7	·
Cc1c(C#N)c(N)nc2c3c(sc12)NC(=O)CC3c1ccc(Cl)cc1 (stereo not drawn)	12.5	-16.4	0.5	1.5	8.2	·
CC(=O)Nc1ccc2c(c1)C(=O)N(C)[C@H]1CC[C@H](CC(=O)NCc3ccc(F)cc3)O[C@@H]1CO2	-1.7	·	0.0	·	7.1	·
Cc1ccc(NC(=O)NCc2ccccn2)cc1	-4.9	-1.5	2.8	11.5	2.5	·
CC1(OC(=O)C2CCCC2)C(=O)C=C2C=C(c3ccsc3)N(Cc3ccccc3)C=C2C1=O (stereo not drawn)	4.8	37.9*	6.7	22.8	23.6	30.8
CC(=O)Nc1cc(-c2cccc(C(=O)N(C)C)c2)cn2c(-c3cccc(C(F)(F)F)c3)cnc12	-11.3	·	-1.5	·	-28.6	·
COc1cc(C2Nc3cccc4cccc(c34)N2)cc(OC)c1O	46.7*	38.5*	4.0	7.2	-2.0	35.3
O=C(O)c1cccc(-n2cccc2/C=N/O)c1	1.5	3.7	0.1	14.2	4.3	·
COC(=O)CCC(=O)OC1(C)C(=O)C2=CN(CCCOC(C)C)C(c3ccc(OC)cc3)=CC2=C(Br)C1=O (stereo not drawn)	·	38.5*	·	1.9	·	49.6*
Cc1ccn2cc(-c3ccc(O)c(O)c3)nc2c1	6.0	43.6*	18.1	21.1	26.3	65.4*
Nc1ccc(N2CCCCC2)cc1N1CCCCC1	6.1	51.2*	5.9	-7.1	23.1	58.6*
O=C1c2ccccc2-c2onc3ccc(Oc4ccccc4)c1c23	-6.5	39.3*	10.5	-5.7	-31.5	22.3
O=C(CSc1nc2ncccc2[nH]1)N1CCOCC1	-3.2	·	-4.5	·	2.2	·
CNC(=O)N(O)C1N(/N=C/c2ccc(SC)cc2)C(=S)SC1(C)C (stereo not drawn)	1.3	2.8	-1.1	-5.5	-0.9	·
FC(F)(F)c1cnc(NNC(=S)Nc2ccccc2)c(Cl)c1	7.0	47.0*	-2.4	·	11.2	29.7
Cc1ccc(/C=C/C(=O)Nc2cccnc2)o1	8.4	-0.5	14.0	0.4	0.6	·
Cc1c2ccncc2cc2c1[nH]c1ccccc12	2.4	-8.5	0.8	·	28.4	·
Oc1ccc(Br)cc1CNc1cccc2cccnc12	12.8	45.0*	-2.3	2.1	20.9	7.7
COc1ccc(CNc2ncnc3c2[nH]c2ccccc23)cc1	14.0	·	-3.2	3.5	14.2	·
CCC[C@@H](CNC)NC[C@H](Cc1ccccc1)NCCCCc1ccccc1	-0.8	2.2	3.7	2.1	17.2	·
O=C(CN1CCN(S(=O)(=O)c2ccc(Cl)cc2)CC1)c1ccc(O)c(O)c1	·	42.9*	·	-5.6	·	44.4*
Oc1c(C(c2ccc(Cl)cc2)N2CCCC2)cc(Cl)c2cccnc12 (stereo not drawn)	8.8	41.4*	-4.8	-8.3	10.0	60.2*
O=C(O)c1ccc(COc2ccc3ccccc3c2)o1	-0.6	1.1	-3.8	2.9	-1.1	·
Cc1ccc(S(=O)(=O)/N=C2\C=C(Nc3ccc(O)cc3)C(=O)c3ccccc32)cc1	·	87.8*	·	12.7	·	77.5*
SMILES	SIAE inh	HTRA1 inh	PRMT1 inh	JMJD2C inh	ABHD4 inh	HTRA1 conf
O=C(c1cncnc1)N1CCC(n2nnc3ncccc32)CC1	1.1	·	-3.9	·	-1.4	·
N/C(=N/OC(=O)c1ccccc1Cl)c1ncc([N+](=O)[O-])s1	2.5	56.6*	-0.5	-0.5	2.0	34.4
COc1cc(O)c2c(=O)c3c(O)ccc(O)c3oc2c1	4.0	54.7*	-0.4	·	28.4	0.3
CCC12CCC3c4ccc(O)cc4CCC3C1CC(O)C2O (stereo not drawn)	4.6	-0.5	0.6	·	4.3	·
CC1CCC2(CCC(=O)N2C[C@@H](O)c2ccccc2)CC1 (stereo partly drawn)	5.5	·	3.1	·	3.6	·
C/C(=N/Nc1ccccc1[N+](=O)[O-])c1ccc([N+](=O)[O-])cc1	4.2	-0.2	0.1	-35.4	-5.7	·
CN(C)[C@@H]1CCN(c2cccc3c2S(=O)(=O)N2CC[C@@H](C2)O3)C1	6.5	·	0.3	·	7.3	·
c1coc(-c2cc(C3CCNCC3)[nH]n2)c1	4.1	2.9	4.7	16.7	0.2	·
Cc1ccc(-c2nc3sc(C(N)=O)c(N)c3c3c2CCCC3)cc1	12.0	-12.9	17.1	-6.9	-1.9	·
COc1cc(-c2nnc(SCc3cc(=O)oc4cc(O)c(O)cc34)o2)cc(OC)c1OC	1.1	46.5*	17.1	61.8	32.9*	34.9
O=C(C[n+]1ccc(CCSc2ccc(F)cc2)cc1)c1ccccc1	·	37.4*	·	9.3	·	59.9*
COC(=O)N/N=C1\CCCc2c(C)cc(C)cc21	10.5	-2.3	0.7	-31.3	-4.8	·
CN(CCO)c1ccc2c(c1)Oc1ccccc1CN(Cc1cn(Cc3cccc(C(F)(F)F)c3)nn1)S2(=O)=O	1.2	·	-0.3	·	-0.4	·
COc1cnc(-c2ccccn2)nc1Oc1ccc(Cl)c2ccccc12	0.6	53.4*	-5.5	-2.7	-1.4	54.1*
CCOc1c(OC(C)=O)ccc(/C=C/c2ccc3cccc(OC(C)=O)c3n2)c1[N+](=O)[O-]	·	36.7*	·	-1.5	·	26.6
CN(C)c1ccnc2c[cH-]cc12.[Fe].c1ccc(-[c-]2[c-](-c3ccccc3)[c-](-c3ccccc3)[c-](-c3ccccc3)[c-]2-c2ccccc2)cc1 (stereo not drawn)	9.1	36.8*	-1.2	2.0	26.1	57.0*
CCn1c(SCC(=O)c2ccc(O)c(O)c2)nnc1-c1ccc(C)cc1	11.4	48.8*	8.4	2.2	32.2*	76.5*
O=Cc1ccc(O)c2ncccc12	·	36.4*	·	-21.9	·	60.0*
Cc1cc(C)c2c(c1)NC(C(=O)O)C1CC=CC21 (stereo not drawn)	20.5*	73.8*	31.8*	-40.3	55.7*	70.1*
CCCCCN1CCCCC(NC(=O)c2ccc(F)c(F)c2)C1=O (stereo not drawn)	1.2	·	3.1	·	2.5	·
Cc1ccc(N=Cc2cc(Cc3ccccc3Cl)cc([N+](=O)[O-])c2O)c(O)c1	·	70.6*	·	-13.4	·	65.4*
OC1(Cc2ccccc2)CCN(c2ncnc3sccc23)CC1	-3.2	·	-1.0	·	2.2	·
